From article PMC11568512 (Chemical communications (Cambridge, England), 2024)

What was measured:
[1] = test system: MDA-MB-231; assay: Antiproliferative activity, resazurin assay; assay type: cell-based; details: Homo sapiens, MDA-MB-231, 72 h, read-out: IC50 MDA-MB-231
[2] = test system: A2780 cells; assay: Cell cycle analysis by flow cytometry; assay type: cell-based; details: A2780, 24-hour incubation, DFX 50 μM, QT and IQT 5 μM
[3] = test system: ferritin heavy chain (ferritin H); assay: Western blot of iron handlers; assay type: cell-based; details: DFX 50 μM, QT and IQT 5 μM, FAC 50 μM
In short: (§1)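 A2780 cancer cells were exposed to test compounds (5 μM) or the reference iron chelator deferasirox (50 μM), with DMSO vehicle as control. Transferrin receptor 1 and ferritin heavy chain were probed by Western blot as markers of iron signalling. Statistics used t-tests versus DMSO vehicle.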

[4] = test system: tested cancer cell lines (MDA-MB-231, A2780); assay: Antiproliferative activity, text summary over tested cancer cell lines; assay type: cell-based; details: 72 h, read-out: IC50 range in the tested cancer cell lines
[5] = test system: A2780; assay: Antiproliferative activity, resazurin assay; assay type: cell-based; details: Homo sapiens, A2780, 72 h, read-out: IC50 A2780
[6] = test system: transferrin receptor 1 (TfR1); assay: Western blot of iron handlers; assay type: cell-based; details: DFX 50 μM, QT and IQT 5 μM, FAC 50 μM
In short: as §1

[7] = cited from earlier work

## O=C(O)c1ccc(-n2nc(-c3ccccc3O)nc2-c2ccccc2O)cc1 [DFX, deferasirox]
[1]
  IC50: 15 ± 2 µM
[2]
  cell cycle effect: cell accumulation in the S-phase
[3]
  ferritin H expression level: degradation of ferritin
[4]
  IC50: 10 to 20 µM
[5]
  IC50: 12 ± 2 µM
[6]
  TfR1 expression level: upregulation of TfR1

## ferric ammonium citrate [FAC]
[3]
  ferritin H expression level: upregulation of ferritin
[6]
  TfR1 expression level: decreased TfR1 expression

## Cc1nc(-[n+]2nc(-c3ccccc3)nn2-c2ccccc2)sc1C.[Br-] [MTT, 3-(4,5-dimethyl-2-thiazolyl)-2,5-diphenyl-tetrazolium]
[7]
  reduction in FBS: prone to reduction in FBS
